High-throughput results from PubChem BioAssay.
M5 antag: human M5 muscarinic receptor antagonists, primary screen, CHO cells, Fluo-8 calcium fluorescence. 360,000 compounds, 0.59% hits. AID 624040, 2012. inhibition, % at 3 µM. CHO-hM5 cells, ACh EC80;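 active = inhibition above a per-plate cutoff, the mean of that plate's test compounds plus 3 SD, cut at about 27% in these data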;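 note: 0% = acetylcholine EC80 with DMSO and 100% = DMSO without agonist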
Target sequence (P08912 whole entry, looked up): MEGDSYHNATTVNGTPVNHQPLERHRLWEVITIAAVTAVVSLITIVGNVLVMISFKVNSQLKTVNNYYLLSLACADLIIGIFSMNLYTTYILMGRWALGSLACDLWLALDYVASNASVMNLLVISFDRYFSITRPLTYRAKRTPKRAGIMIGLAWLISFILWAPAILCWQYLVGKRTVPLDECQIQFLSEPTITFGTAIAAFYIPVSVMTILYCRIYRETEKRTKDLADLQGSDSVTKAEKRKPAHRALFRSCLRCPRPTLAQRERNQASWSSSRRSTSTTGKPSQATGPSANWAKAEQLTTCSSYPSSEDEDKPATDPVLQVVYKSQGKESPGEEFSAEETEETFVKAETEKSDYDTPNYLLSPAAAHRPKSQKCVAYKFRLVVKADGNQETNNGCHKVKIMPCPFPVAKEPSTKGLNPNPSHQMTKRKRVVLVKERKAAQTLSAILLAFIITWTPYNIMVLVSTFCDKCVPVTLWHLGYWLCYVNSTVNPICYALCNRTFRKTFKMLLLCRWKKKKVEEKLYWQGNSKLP
CHRM4 PAM: human M4 muscarinic receptor positive allosteric modulators, primary screen, CHO-K1 cells, Fluo-8 calcium fluorescence. Muscarinic acetylcholine receptor M4 (Homo sapiens), P08173. activation, % at 3 µM. 360,000 compounds, 0.4% hits. CHO-K1 hM4/Gqi5, ACh EC20; 0% = ACh EC20, 100% = maximal ACh. AID 624126, 2012;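 active = activation above its plate's cutoff, the mean activation of sample wells plus 3 SD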
CHRM4 antagonist: human M4 muscarinic receptor antagonists, primary screen, CHO cells, Fluo-8 calcium fluorescence; 360,000 compounds, 0.73% hits; inhibition, % at 3 µM; CHO-hM4 cells, ACh EC80; Muscarinic acetylcholine receptor M4 (Homo sapiens), P08173;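 active = inhibition above its plate's cutoff, the mean inhibition of sample wells plus 3 SD, cut at about 27% in these data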;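 note: 0% = acetylcholine EC80 with DMSO and 100% = DMSO without agonist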
CHRM4 agonist: human M4 muscarinic receptor agonists, primary screen, CHO-K1 cells, Fluo-8 calcium fluorescence | Muscarinic acetylcholine receptor M4 (Homo sapiens), P08173 | 360,000 compounds, 0.14% hits | activation, % at 3 µM | CHO-K1 hM4/Gqi5; vehicle 0%, full acetylcholine response 100% | AID 624127, 2012;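 active = activation above the run mean over all test wells plus 3 SD, cut at about 32% in these data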;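 note: peak over basal fluorescence ratio per well then scaled between controls; 0% = DMSO wells and 100% = acetylcholine at EC100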
CHRM5 PAM: human M5 muscarinic receptor positive allosteric modulators, primary screen, CHO-K1 cells, Fluo-8 calcium fluorescence | CHO-K1 hM5, ACh EC20 PAM; 0% = ACh EC20, 100% = ACh EC100 | Muscarinic acetylcholine receptor M5 (Homo sapiens), P08912 | activation, % at 3 µM | 360,000 compounds, 0.3% hits;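 active = activation above the run cutoff, the mean activation of all test compounds plus 3 SD, cut at about 18% in these data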
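Test system: CHO-K1 hM5 cells / Doses: single-point, 3 µM nominal / Times: Post-acetylcholine fluorescence recording 140 s / Technique: Fluo-8 calcium fluorescence / Measure: Max/basal fluorescence ratio as % of EC20–EC100 ACh window / Benchmarks: low control EC20 acetylcholine (0%), high control EC100 acetylcholine (100%) / Replicates: one well per compound, no replicates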
M5 ag: human M5 muscarinic receptor agonists, primary screen, CHO-K1 cells, Fluo-8 calcium fluorescence | CHO-K1 hM5 cells; 0% DMSO wells, 100% maximal acetylcholine response | activation, % at 3 µM | 360,000 compounds, 0.19% hits;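 active = activation above the run's mean over test compounds plus 3 SD, cut at about 23% in these data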;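 note: signal is peak over basal fluorescence ratio across the kinetic read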
* = called active by the depositor. Only some compounds are listed: those with a hit (about 1.8% of all), similar ones and a draw of the others.

SMILES | M5 antag | CHRM4 PAM | CHRM4 antagonist | CHRM4 agonist | CHRM5 PAM | M5 ag
N=C1/C(=C/c2coc3ccccc3c2=O)C(=O)N=C2SC(c3ccco3)=NN12 | 53* | -19 | 23 | 64* | -35 | 223*
COc1ccc2[nH]c(=O)c(CNC3CCCCC3)cc2c1 | -1 | 23* | -22 | 2 | 23* | 2
O=C(CCl)N(c1ccccc1)c1c[nH]c2ccccc12 | -2 | 2 | 0 | 2 | -3 | -5
CCN(CC)C(=O)COc1cccc2ccccc12 | -3 | 29* | 20 | 0 | 11 | -3
Cn1c(=O)c2[nH]c(CCCCc3nc4ccccc4[nH]3)nc2n(C)c1=O | 10 | 0 | 0 | 7 | 0 | 0
COc1ccc(S(=O)(=O)N(C)C[C@H]2Oc3ccc(NC(=O)Cc4cn(C)c5ccccc45)cc3C(=O)N([C@@H](C)CO)C[C@@H]2C)cc1 | 3 | 10 | 0 | 2 | 11 | -1
COc1ccc(C(C)=O)cc1COC(=O)CSCC(=O)Nc1ccc(C)cc1 | 2 | -4 | 26* | 1 | -3 | -1
COc1ccc(/C=C/CN2CCC(Oc3ccc(C(=O)N4CCCCC4)cc3)CC2)cc1 | 35* | -15 | 31* | 4 | -15 | -8
COc1ccc(OC)c(C2c3[nH]c4ccccc4c3C[C@H]3C(=O)N(CCCOC(C)C)CC(=O)N23)c1 (stereo not given in full) | 5 | 4 | 4 | 3 | -2 | -6
CC1CCCN(C(=O)Cc2cccc3ccccc23)C1 (stereo not given) | 15 | -7 | 7 | 0 | -4 | -7
O=c1ccc2ccc(O)cc2o1 | 4 | -2 | 5 | 0 | -4 | 0
CC(=O)c1c(C)[nH]c(C(=O)COc2cc(C)ccc2C(C)C)c1C | 41* | -8 | 39* | 16 | -19 | 4
CCN(CC)CCOC(=O)c1ccc(NC(=O)c2ccc(Cl)c(S(=O)(=O)N3CCCCCC3)c2)cc1 | 37* | -21 | 36* | 5 | -33 | -17
CCc1ccc(N=C2NC(=O)/C(=C/c3cc(OC)c(O)c(OC)c3)S2)cc1 | 13 | -8 | 18 | 18 | -12 | 24*
CN(C)c1ccc(/C=C/c2ccc3ccccc3[n+]2C)cc1 | 14 | 7 | 0 | 1 | -5 | -1
COc1ccc(NS(=O)(=O)c2ccc(N3CCCC3=O)cc2)cn1 | 28* | -17 | 13 | 21 | -20 | 3
C#CC[N+]1(CC#Cc2ccccc2)CCCCC1 | 2 | -5 | -8 | 2 | 2 | -17
Cc1cc(OCC(=O)Nc2cccc(S(=O)(=O)N3CCCCC3)c2)ccc1Cl | 14 | -7 | 4 | 5 | -15 | 2
Cc1cc(C)n(S(=O)(=O)c2ccc(F)cc2)n1 | 10 | 1 | 6 | 0 | 7 | -2
O=C1CCCC(=NNC(=O)c2cc3ccccc3cc2O)C1 | -2 | 5 | 3 | 6 | -1 | 26*
Cc1nc(-c2nnc(-c3ccccc3)o2)c(C(F)(F)F)o1 | 14 | -20 | 29* | 13 | -20 | 0
CC1(C)CC(=O)C2=C(C1)NCN(Cc1ccccc1)C2 | -11 | 34* | -4 | 1 | 13 | 6
CCOC(=O)/C(C#N)=C/C1=C(N2CCOCC2)C(C)(C)OCC1 | 7 | 5 | -5 | 1 | 2 | 0
CN(c1ccccc1)S(=O)(=O)c1cccc(NC(=O)CSc2nncs2)c1 | 25 | -24 | 27* | 15 | -17 | 8
Cc1ncc([N+](=O)[O-])n1CC(=O)Nc1ccc(Br)cc1 | 14 | 2 | -4 | 1 | -2 | -2
SMILES | M5 antag | CHRM4 PAM | CHRM4 antagonist | CHRM4 agonist | CHRM5 PAM | M5 ag
CC(=O)c1c(C)nc2ccc(Br)cc2c1-c1ccccc1 | -4 | 7 | -9 | 0 | -1 | -2
COc1ccc(CCN2C(=O)C(Oc3ccccc3C)C2c2ccc3c(c2)OCO3)cc1OC (stereo not given) | 11 | -6 | 29* | 5 | -16 | -1
N#CC1C(=O)c2ccccc2C1c1ccccc1 (stereo not given) | 29* | -10 | 59* | 5 | -39 | -8
S=C1Cc2ccccc2N1 | 11 | 39* | 23 | 0 | 4 | 0
CCOc1ccc(N(CC(=O)N2CCCC2)S(=O)(=O)c2ccc(F)cc2)cc1 | 5 | -1 | 14 | 1 | -1 | -2
COc1ccccc1C(=O)COC(=O)c1ccccc1O | 33* | 6 | -6 | 2 | -13 | -4
Cn1c(SCC(=O)NC(=O)NCc2ccccc2)nnc1C(F)(F)F | -3 | -2 | 4 | 3 | 13 | 2
Cc1ccc(Cl)cc1N1CCN(Cc2cc(=O)n3ccsc3n2)CC1 | -14 | 2 | -17 | 5 | 19* | 0
CCN(CC)CCOC(=O)c1ccc(NC(=O)C2(c3ccccc3)CCCC2)cc1 | 36* | -13 | 21 | 3 | -41 | -15
O=C1CCCCCC[C@@H](O)[C@H](O)C[C@H](c2ccccc2)O1 | -1 | 3 | -5 | 2 | 1 | 2
COc1ccc(C(=O)COC(=O)C(CCSC)NS(=O)(=O)c2ccc(Cl)cc2)cc1 (stereo not given) | 12 | -23 | 27* | 19 | -15 | 1
CCN1CCN(CCC(=O)Nc2ccc(Br)c(C)c2)CC1 | -13 | 0 | -19 | 5 | 20* | -6
CCC(NC(=O)CCCc1ccccc1)c1ccccc1 (stereo not given) | 6 | -1 | 6 | 0 | -4 | -5
COCCCC1CCN(C(=O)c2cc(COc3cc(C)ccc3C)on2)CC1 | -5 | -2 | -7 | 10 | -2 | -1
COc1ccc([N+](=O)[O-])cc1NC(=O)C(C)c1ccccc1 (stereo not given) | 10 | -3 | 7 | -1 | -3 | -3
O=C(O)c1ccccc1-c1ccc(/C=C/c2cc(C(F)(F)F)[nH]c(=O)n2)o1 | 9 | -7 | 1 | 10 | -7 | 44*
CC(C)CSC1=NSC2=NC(=O)/C(=C\c3coc4ccccc4c3=O)C(=N)N12 | 68* | -21 | 52* | 89* | -23 | 168*
